# Data published in the RNAGym collection of RNA variant scans (doi:10.1038/s41586-018-0170-7).
# B1: tRNA (parent)
# chain: GUUCCGUUGGCGUAAUGGUAACGCGUCUCCCUCCUAAGGAGAAGACUGCGGGUUCGAGUCCCGUACGGAACG
# Variants of: B1
# Test: yeast fitness, log relative to wild type (ln ratio); higher = fitter; tRNA-Arg(CCU), competitive growth, 37 C, 1 M NaCl
# Method in brief: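 For each genotype, fitness is defined as the natural log of its generation number over the wild type's. The tRNA-Arg(CCU) variant library was on a HIS3 centromeric plasmid in BY4742 with the chromosomal gene removed, and pools were first grown 4 generations in SC-HIS at 30 °C and then ~6.5 generations (~26.5 h) in SC-HIS 1M NaCl at 37 °C. Generations were calculated from OD-scaled log2 output/input frequency, weighted by inverse variance across replicates, using counts from 125 bp paired-end Illumina sequencing.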
row,Variant,yeast fitness (ln)
1,U2C G6A A43C C46U C66U A69G A70G,-0.00874
2,U2G G6A A70U,-0.0249
3,G1A C27U C66U A70U C71U,-0.342
4,G6A C27U A43C C46U A70U,-0.139
5,U2G C27U A43C A69G A70G,-0.238
6,U2C G6U C27U C66A A70U,-0.16
7,U2C C27U A43C C66A A69G A70U C71U,-0.443
8,G1A U2G G6U C27U A43C C66U A69G A70G C71U,-0.491
9,U2C C66A A69G A70G C71U,-0.105
10,G1A G6U C46U C66U A69G A70G,-0.205
11,U2C C27U C46U A70G,-0.0268
12,U2G G6A C46U C66A,-0.093
13,U2G C27U A69G A70U C71U,-0.518
14,G1A U2G C46U C66A C71U,-0.0962
15,G6U C27U A70U,-0.208
16,G6U C27U C66A,-0.0293
17,U2G C27U C46U C66A A69G A70G C71U,-0.184
18,U2C G6A C46U C66A A70U,-0.067
19,C46U A69G A70U C71U,-0.138
20,A43C C46U C66U A69G A70U C71U,-0.356
21,U2G G6A A43C C46U A69G C71U,-0.206

row,Variant,yeast fitness (ln)
1,U2C C27U C46U A69G C71U,-0.104
2,U2C G6U C46U C66A,-0.0276
3,U2C C27U C66U A70U C71U,-0.324
4,U2G C27U A69G A70U,-0.0281
5,U2C G6U C46U C71U,-0.0792
6,G1A U2G G6U C46U C66A A70U C71U,0.00484
7,U2G G6A A43C C46U C66A,-0.141
8,G1A U2G G6A C27U A43C C46U,-0.242
9,U2C G6U C27U A43C C46U C66U,-0.0875
10,G6U A43C C46U C66A A69G,0.0709
11,G1A C27U C66A A69G A70G C71U,-0.325
12,A43C C66U A69G C71U,-0.436
13,U2G C27U C46U A70U,-0.00918
14,U2C G6A A43C C46U C66U A70U,-0.209
15,U2C C27U C46U C66A A70G,-0.137
16,G1A U2C C46U C66A A70U C71U,-0.0833
17,G1A U2G G6A A43C C46U C66U A69G A70G C71U,-0.206
18,G1A G6A C46U C66U A70U,-0.0452
19,U2G G6A C46U C66U A69G C71U,-0.155
20,G6A C46U C66U A69G,-0.0205
21,G1A G6U A43C C46U A69G A70U,-0.272

row,Variant,yeast fitness (ln)
1,U2C C27U C66A A70U C71U,-0.222
2,U2G G6U A43C C66A,-0.122
3,G6U C27U C66A A69G A70G C71U,-0.329
4,G1A U2G G6A C27U A43C A70U C71U,-0.365
5,U2C G6U C27U A43C C66A A69G A70G C71U,-0.431
6,G1A U2C G6A C27U C66U A70U C71U,-0.261
7,U2C G6U C27U A70U,-0.153
8,U2G G6U A43C C66A A70G C71U,-0.265
9,U2G G6A C27U A43C C66U A70G C71U,-0.29
10,G1A G6A A43C A69G A70U C71U,-0.503
11,C27U A43C C46U C66U A69G A70U C71U,-0.391
12,G1A U2G G6U C46U C66U A70U C71U,-0.722
13,C27U A43C C46U C66A A70U,-0.0585
14,U2C G6U A43C C46U C66U A69G A70G,-0.262
15,U2C G6U C27U A43C C46U A69G C71U,-0.187
16,U2C G6U C27U A43C C46U C66U A70G C71U,-0.225
17,G1A C27U A43C C46U C66A A70U C71U,-0.359
18,U2C G6A A43C A69G A70G,-0.0768
19,G1A U2G C27U C46U C66A A70U,-0.138
20,U2G C27U A43C C46U C66U A70U,-0.271
21,G1A G6U C27U A70G,-0.277

row,Variant,yeast fitness (ln)
1,G1A U2C G6A A43C A70U,-0.113
2,G1A U2G A43C C66A A70U C71U,-0.396
3,G1A U2G C27U A69G A70U C71U,-0.386
4,G1A G6U C27U A43C C66A A70U C71U,-0.608
5,U2C G6A A43C C46U C66U A69G C71U,-0.332
6,G1A U2C G6U C46U C66A C71U,-0.0738
7,U2C G6A C66U A69G A70U C71U,-0.343
8,U2G C46U C66U A69G A70G C71U,-0.114
9,U2G C46U C66U A70G C71U,-0.115
10,G1A U2G G6A C27U A43C A69G C71U,-0.673
11,U2C G6U C27U A43C C46U C66A A69G A70G C71U,-0.0738
12,G1A U2G C46U C66A A70G C71U,-0.198
13,C46U C66A A69G A70U C71U,-0.282
14,G1A U2C G6A C27U C46U,-0.0428
15,G1A U2G G6A C27U C66A A69G A70G C71U,-0.353
16,U2G G6U C46U C66A,-0.0648
17,U2G G6U A43C C46U A69G A70G C71U,-0.223
18,A43C A69G A70G C71U,-0.0742
19,U2C G6U A43C C66U A70U C71U,-0.531
20,G6U C27U A43C C46U C66A A70G,-0.123
